HIV Env fusion – inhibitors of HIV-1 Env-driven cell-cell fusion, primary screen, HeLa-JRFL effector, CEM21 target cells, luciferase. inhibition, % at 12.3 µM. 360,000 tested, 1.1% active. AID 651610, 2012;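 active = mean replicate inhibition score of at least 50 and every replicate individually at or above 50; inconclusive = only one of the two criteria met; inactive = mean below 50 and not all replicates reaching 50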;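 note: 0% = plate neutral controls and 100% = maraviroc near 300 nM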
F508del corr – F508del CFTR correction, initial screen, CFBE line, single point | CFBE cells, YFP halide quenching; stimulated with forskolin plus potentiator P3; % fluorescence drop versus neutral controls | activity (quench increase), % at 7.58 µM | 350,000 tested, 0.36% active;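 active = mean added fluorescence quench of at least 8% versus neutral control, with both replicates also reaching 8%; inconclusive = only one of the mean or replicate conditions met; inactive = mean below 8% and not both replicates reaching 8%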;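 note: cells transiently co-express mutant CFTR-F508del with the halide-sensitive YFP; corrector assay measuring rescue of mutant channel to the surface after 24 h compound exposure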
EWS-Fli inh – EWS/Fli-driven NR0B1 reporter inhibitors, primary screen, A673 cells, NR0B1 luciferase, luminescence, MLPCN library; 350,000 tested, 0.67% active; viability-normalised; inhibition, % at 12.6 µM;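 active = mean inhibition of at least 50% after viability correction, with every replicate also passing that limit; inconclusive = mean reaches 50% but only one of two replicates passes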;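 note: firefly luciferase signal divided by Alamar Blue viability fluorescence both relative to DMSO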
PAX8 inh HTS – inhibitors of PAX8-driven TPO luciferase reporter, primary screen, RMG-I cells, single concentration. 360,000 tested, 1.2% active. inhibition, % at 12.6 µM. SteadyGlo, 24 h;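 active = mean replicate inhibition at least 60% with every replicate also reaching 60%; inconclusive = only one of the two criteria is met; inactive = mean below 60% and not all replicates reaching 60%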;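 note: luciferase light reporting Pax8 driven TPO promoter activity; plate controls were median of neutral control wells for no effect and mitoxantrone controls for full effect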
PGC1a acetyl inh – inhibitors of PGC1a acetylation signal, primary screen, cell-based, U2OS, AlphaScreen, inhibitor mode; AlphaScreen anti-acetyl-lysine; with virally co-expressed GCN5 acetyltransferase; AID 651687, 2012; inhibition, % at 15.6 µM; 350,000 tested, 0.17% active;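 active = every replicate shows inhibition of at least 40%; inconclusive = mean inhibition at least 40% but some replicate below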;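 note: 0% = neutral control wells and 100% = positive control wells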
FN deposition inh – inhibitors of fibronectin matrix deposition, primary screen, AH1F cells, Alexa488-fibronectin fluorescence, plate reader; AH1F fibroblasts, overnight; inhibition, % at 12.6 µM; 350,000 tested, 0.086% active;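 active = mean inhibition across replicates of 30% or more, regardless of how many single replicates reach that level; inconclusive = mean under 30% yet at least half of replicates reach 30%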;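 note: positive control wells lacked labelled fibronectin entirely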
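material = AH1F fibroblast monolayer depositing Alexa488-labelled fibronectin into matrix | amount = 10000 AH1F cells/well | buffer or medium = DMEM plus 2% serum, read in PBS | incubation = 1 h cell adhesion before compound, then overnight fibronectin incubation | detection = fluorescence at 485 nm excitation, 525 nm emission | evaluation = percent inhibition as loss of matrix-bound fibronectin fluorescence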
* = called active by the depositor; u = inconclusive; x = no result shown; [ ] = another dose, or the depositor's remark. Hits are enriched below; roughly 2.3% of the tested compounds scored in any of these assays.

SMILES	HIV Env fusion	F508del corr	EWS-Fli inh	PAX8 inh HTS	PGC1a acetyl inh	FN deposition inh
CCCCCN1C=CC(=C2C(=O)c3ccccc3C2=O)C=C1	72*	-4	91*	99*	11	-6
COc1ccc(Cl)cc1CC1(C)C(=O)Nc2ccc(S(=O)(=O)NC3CCCCC3)cc21 (stereo not drawn)	93*	-1	-7	14	-30	5
CNC[C@@H]1Oc2ccc(NC(=O)NC(C)C)cc2CC(=O)N(C)C[C@H]1C	x	x	x	x	x	1
CCN1C(=C2C(=O)c3ccccc3C2=O)C=Cc2ccccc21	18	x	x	x	x	-6
C[C@@H]1CCCCO[C@H](CN(C)Cc2ccccc2)[C@@H](C)CN([C@@H](C)CO)C(=O)c2cc(NC(=O)Nc3ccccc3)ccc2O1	-41[16.7 µM]	-1	3	38	1	3
Cc1ccc(C2(C)NC(=O)N(CC(=O)Nc3nc(-c4ccccn4)cs3)C2=O)cc1 (stereo not drawn)	4	10.0*	16	16	7	13
Cc1cccc(NCc2ccc(O)c3ncccc23)c1	44	-4	15	79*	28	-3
Cc1ccc(S(=O)(=O)CCC(=O)Nc2nc(-c3ccccn3)cs2)cc1	0	-5	19	80*	-7	12
C=CCC[C@H](Cc1ccc(F)cc1)C(=O)OC[C@@H](Cc1c[nH]c2ccccc12)NC(=O)[C@H](CC=C)CC(=O)N(CCO)Cc1ccccc1	-150	0	6	77*	-6	-7
CC(=O)N1CCc2c(sc(NC(=O)c3ccc(S(=O)(=O)N(C)C)cc3)c2C#N)C1	-1	0	-10	-20	-1	0
COc1ccc2c3c(n(C)c2c1)[C@@H](CO)N(Cc1ccncc1)CC31CCN(C(=O)C2CCCCC2)CC1	x	0	1	-8	x	x
C=CCC[C@@H](Cc1ccc(F)cc1)C(=O)OC[C@@H](Cc1c[nH]c2ccccc12)NC(=O)[C@H](CC=C)CC(=O)N(CCO)Cc1ccccc1	4	1	4	101*	2	-17
COc1ccc(NC(=O)C2(C)Cc3c(-c4ccc5c(c4)OCO5)ccnc3O2)cc1 (stereo not drawn)	-26	2	53*	29	0	6
CC(O)CNc1ncnc2nc[nH]c12 (stereo not drawn)	14	x	x	-4	6	15
O=C(NCCCN1CCOCC1)c1ccc(CNS(=O)(=O)c2ccc(Br)cc2)cc1	x	2	5	132*	x	4
Cc1ccc(S(=O)(=O)N/N=C/c2c[nH]c3ccccc23)cc1	0	-1	20	17	105*	1
CCC(=O)Nc1sc2c(c1C(N)=O)CCN(C(C)=O)C2	21	-2	4	0	-4	6
CC(=O)N1CCc2c(sc(NC(=O)c3ccc4c(c3)OCCO4)c2C#N)C1	-100	10*	-20	-33	-5	0
COC(=O)C1=C(C)N(Cc2cccc(C(F)(F)F)c2)C(=NCc2ccc3c(c2)OCO3)NC1c1cccc(F)c1 (stereo not drawn)	31	1	45	65*	x	-1
N#C/C(=C(/O)c1ccc(Br)s1)c1nc2ccccc2[nH]1	-8	10.0*	27	24	0	3
C[C@@H]1CN([C@H](C)CO)C(=O)c2cc(-c3ccncc3)cnc2O[C@@H]1CN(C)C(=O)c1cccc(F)c1	-3[16.7 µM]	3	-7	x	-5	x
Cc1ccc(-c2ccc3c(c2)O[C@H](CN(C)C(=O)C2CCCCC2)[C@@H](C)CN([C@H](C)CO)S3(=O)=O)cc1	-1[16.7 µM]	0	43	x	0	13
CO[C@H]1CN(C)C(=O)c2cc(NC(=O)CC(F)(F)F)ccc2OC[C@H](C)N(C(=O)C2CCOCC2)C[C@@H]1C	x	2	28	-13	8	3
CC(C)(C)c1ccc(C(=O)c2c[nH]c(C(=O)O)c2)cc1	-62	-2	-107	-71	4	-1
CCCNC(=O)[C@H]1[C@H](CO)[C@H]2Cn3c(ccc(-c4ccccc4OC)c3=O)[C@H]2N1S(C)(=O)=O	x	-1	1	-11	x	x
SMILES	HIV Env fusion	F508del corr	EWS-Fli inh	PAX8 inh HTS	PGC1a acetyl inh	FN deposition inh
CC1(Cc2ccc(F)cc2)C(=O)Nc2c(Cl)ccc(Cl)c21 (stereo not drawn)	22	8.8*	-3	x	-16	-4
CC1(Cc2ccccc2OC(F)(F)F)C(=O)Nc2ccc(S(=O)(=O)NC3CCCCC3)cc21 (stereo not drawn)	55	0	6	8	-25	-3
C[C@@H]1CN([C@@H](C)CO)S(=O)(=O)c2ccc(-c3cccc(C(=O)N(C)C)c3)cc2O[C@H]1CN(C)C(=O)Cc1ccccn1	-16[16.7 µM]	2	-30	x	7	-11
O=C(NCCCN1CCOCC1)c1ccc(Br)cc1	x	x	x	x	3	x
CC(C)(C)c1ccc(OCC(=O)NCC(c2cccs2)N2CCOCC2)cc1 (stereo not drawn)	62*	2	2	x	x	-1
Cc1cccc(-n2cc(-c3ccccc3)c3c(N4CCOCC4)ncnc32)c1	u	-7	-10	68*	8	5
CC(C)(C)c1ccc(C(=O)Nc2ccccc2C(=O)NCCN2CCOCC2)cc1	5	3	-59	-51	2	-2
COc1ccc(CNC(=O)C[C@H]2C[C@H]3c4cc(NS(C)(=O)=O)ccc4O[C@H]3[C@H](CO)O2)cc1	x	-2	-14	x	-10	-21
Cc1ccc(-n2cc(-c3ccccc3)c3c(N4CCN(C)CC4)ncnc32)cc1	12	-2	-7	-2	-8	4
COc1ccc(OC(F)(F)F)cc1CC1(C)C(=O)Nc2ccc(-c3ccsc3)cc21 (stereo not drawn)	58*	4	-4	-13	-12	-2
CO[C@H]1CN(C)C(=O)c2ccc(NC(C)=O)cc2OC[C@@H](C)N(Cc2ccccc2C(=O)O)C[C@@H]1C	x	-2	0	x	9	10
COC(=O)C1=C(C)N(Cc2cccc(C(F)(F)F)c2)C(=NCc2ccc3c(c2)OCO3)NC1c1ccccc1 (stereo not drawn)	12	-2	23	-3	x	1
C=CC[C@@H](CC(=O)N(CCO)Cc1ccccc1)C(=O)N[C@@H](COC(=O)[C@@H](CC=C)Cc1ccc(F)cc1)Cc1c[nH]c2ccccc12	-31	-2	-6	50	x	-8
O=C1NC(Cc2ccccc2)c2nc3cc(F)ccc3c(=O)n2-c2cc3ccccc3cc21 (stereo not drawn)	-17	5	34	62*	1	x
CC1(C)CC(CC(=O)Nc2nccs2)(c2ccccc2)CCO1 (stereo not drawn)	x	1	-24	69*	x	2
COc1ccccc1NC(=O)c1nc(S(=O)(=O)Cc2ccccc2)ncc1Cl	-4	1	59*	130*	-23	42*
